Assay results reported in ChEMBL document CHEMBL1921714, “Discovery of aminobenzyloxyarylamides as κ opioid receptor selective antagonists: application to preclinical development of a κ opioid receptor antagonist receptor occupancy tracer” (J Med Chem, 2011).
Calls of active or inactive are those of the source. No cut-off for these calls is given here.

Tested on: CHO
Assay: Selectivity ratio of Kb for human opioid mu receptor expressed in CHO cells to Kb for human opioid kappa receptor expressed in CHO cells
Format: cell-based
In short: (§1)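 Kb ratios from antagonist [35S]GTP-γ-S SPA on CHO (κ, μ) or HEK293 (δ) membranes. Agonists at about 80% maximal: U69,593 300 nM (κ), DAMGO 1 μM (μ), DPDPE 30 nM (δ). 11-point curves, top 1 or 10 μM. Nonspecific binding: NorBNI, naltrexone or naltriben, each 10 μM. Kb = IC50/(1+D/EC50); geometric means with SEM.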

Question: Which Ratio does the source give for `Cc1cc(C)cc([C@@H]2CCCN2Cc2ccc(Oc3ccc(C(N)=O)cc3F)cc2)c1` [ATICAPRANT] here?
Answer: 21

Tested on: HEK293
Assay: Selectivity ratio of Kb for human opioid delta receptor expressed in HEK293 cells to Kb for human opioid kappa receptor expressed in CHO cells
Format: cell-based
In short: as §1

Question: With `Cc1cc(C)cc([C@@H]2CCCN2Cc2ccc(Oc3ccc(C(N)=O)cc3F)cc2)c1` [ATICAPRANT] as the molecule, how does the Ratio read?
Answer: 135

Target: T1, Mu-type opioid receptor (Homo sapiens, UniProt P35372)
Assay: Displacement of [3H]diprenorphine from human opioid mu receptor expressed in CHO cells after 120 mins by scintillation counting
Format: cell-based
In short: (§2)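 11-point curves, 0.01 nM–1 μM final. 120 min at 22 °C, then filtration and scintillation counting. Nonspecific binding set by 10 μM naltrexone. Four-parameter IC50; Ki by Cheng–Prusoff.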

T1 sequence (P35372 whole entry): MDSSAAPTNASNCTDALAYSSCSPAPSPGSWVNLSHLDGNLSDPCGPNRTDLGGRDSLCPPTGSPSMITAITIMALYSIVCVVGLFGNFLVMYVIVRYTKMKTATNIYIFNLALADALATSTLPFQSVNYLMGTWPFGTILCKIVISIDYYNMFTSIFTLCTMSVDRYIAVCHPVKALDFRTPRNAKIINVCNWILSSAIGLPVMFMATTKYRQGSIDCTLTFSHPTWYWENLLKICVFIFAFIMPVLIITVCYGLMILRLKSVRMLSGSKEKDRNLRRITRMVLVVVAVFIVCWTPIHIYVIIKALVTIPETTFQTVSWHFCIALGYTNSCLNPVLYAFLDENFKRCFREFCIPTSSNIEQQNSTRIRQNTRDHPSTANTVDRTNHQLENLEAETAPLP

Question: For `CC1(C)CN(Cc2ccc(Oc3ccc(C(N)=O)cn3)cc2)C1c1ccccc1` (racemic), which Ki is on record?
Answer: 52.7 nM

Question: For `NC(=O)c1ccc(Oc2ccc(CN3CCCC3c3cccnc3)cc2)c(Cl)c1` (racemic), which Ki is on record?
Answer: 31.5 nM

Question: How did the Ki turn out when `Cc1cc(C)cc([C@@H]2CCCN2Cc2ccc(Oc3ccc(C(N)=O)cc3F)cc2)c1` [ATICAPRANT] was run?
Answer: 22.7 nM

Question: For `NC(=O)c1ccc(Oc2ccc(CN3CCC[C@@H]3c3cccnc3)cc2)c(Cl)c1`, which Ki is on record?
Answer: > 500 nM

Tested on: CHO
Assay: Selectivity ratio of Ki for human opioid mu receptor expressed in CHO cells to Ki for human opioid kappa receptor expressed in CHO cells
Format: cell-based

Question: With `NC(=O)c1ccc(Oc2ccc(CN3CCCC3c3cccnc3)cc2)c(Cl)c1` (racemic) as the molecule, how does the Ratio Ki read?
Answer: 51

Question: For `Cc1cc(C)cc([C@@H]2CCCN2Cc2ccc(Oc3ccc(C(N)=O)cc3F)cc2)c1` [ATICAPRANT], which Ratio Ki is on record?
Answer: 24

Question: How did the Ratio Ki turn out when `NC(=O)c1ccc(Oc2ccc(CN3CCC[C@@H]3c3cccnc3)cc2)c(Cl)c1` was run?
Answer: > 11

Target: T2, Kappa-type opioid receptor (Homo sapiens, UniProt P41145)
Assay: Antagonist activity at human opioid kappa receptor expressed in CHO cells assessed as inhibition of U69593-induced [35S]GTP-gamma-S binding after 4 hrs by scintillation counting
Format: functional, cell-based

T2 sequence (P41145 whole entry): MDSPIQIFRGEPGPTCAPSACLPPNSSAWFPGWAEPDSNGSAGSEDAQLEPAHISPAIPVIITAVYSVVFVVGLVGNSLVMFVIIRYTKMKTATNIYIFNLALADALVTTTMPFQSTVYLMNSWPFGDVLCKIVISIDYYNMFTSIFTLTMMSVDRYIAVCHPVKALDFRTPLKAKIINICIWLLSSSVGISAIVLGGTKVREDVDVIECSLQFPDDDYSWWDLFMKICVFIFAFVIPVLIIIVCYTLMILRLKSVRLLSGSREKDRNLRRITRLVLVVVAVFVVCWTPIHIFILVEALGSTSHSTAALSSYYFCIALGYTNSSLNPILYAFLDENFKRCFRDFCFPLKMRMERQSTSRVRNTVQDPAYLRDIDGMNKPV

Question: For `Cc1cc(C)cc([C@@H]2CCCN2Cc2ccc(Oc3ccc(C(N)=O)cc3F)cc2)c1` [ATICAPRANT], which Kb is on record?
Answer: 0.813 nM

Target: T2, Kappa-type opioid receptor
Assay: Displacement of [3H]diprenorphine from human opioid kappa receptor expressed in CHO cells after 120 mins by scintillation counting
Format: cell-based
In short: as §2

Question: With `CC1(C)CN(Cc2ccc(Oc3ccc(C(N)=O)cn3)cc2)C1c1ccccc1` (racemic) as the molecule, how does the Ki read?
Answer: 1.41 nM

Question: For `NC(=O)c1ccc(Oc2ccc(CN3CCCC3c3cccnc3)cc2)c(Cl)c1` (racemic), which Ki is on record?
Answer: 0.622 nM

Question: For `Cc1cc(C)cc([C@@H]2CCCN2Cc2ccc(Oc3ccc(C(N)=O)cc3F)cc2)c1` [ATICAPRANT], which Ki is on record?
Answer: 0.949 nM

Question: `NC(=O)c1ccc(Oc2ccc(CN3CCC[C@@H]3c3cccnc3)cc2)c(Cl)c1` was tested. Which Ki did it give?
Answer: 44.9 nM

Tested on: HEK293
Assay: Selectivity ratio of Ki for human opioid delta receptor expressed in HEK293 cells to Ki for human opioid kappa receptor expressed in CHO cells
Format: cell-based

Question: For `NC(=O)c1ccc(Oc2ccc(CN3CCCC3c3cccnc3)cc2)c(Cl)c1` (racemic), which Ratio Ki is on record?
Answer: 404

Question: With `Cc1cc(C)cc([C@@H]2CCCN2Cc2ccc(Oc3ccc(C(N)=O)cc3F)cc2)c1` [ATICAPRANT] as the molecule, how does the Ratio Ki read?
Answer: 175

Question: How did the Ratio Ki turn out when `NC(=O)c1ccc(Oc2ccc(CN3CCC[C@@H]3c3cccnc3)cc2)c(Cl)c1` was run?
Answer: > 11

Target: T1, Mu-type opioid receptor
Assay: Antagonist activity at human opioid mu receptor expressed in CHO cells assessed as inhibition of DAMGO-induced [35S]GTP-gamma-S binding after 4 hrs by scintillation counting
Format: functional, cell-based

Question: With `Cc1cc(C)cc([C@@H]2CCCN2Cc2ccc(Oc3ccc(C(N)=O)cc3F)cc2)c1` [ATICAPRANT] as the molecule, how does the Kb read?
Answer: 17.4 nM

Target: T1, Mu-type opioid receptor
Assay: Agonist activity at human opioid mu receptor expressed in CHO cells assessed as stimulation of [35S]-GTPgammaS binding at 10 uM
Format: functional, cell-based
In short: (§3)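 Agonist mode: membranes from CHO (κ, μ) or HEK293 (δ) cells expressing cloned human receptors, no agonist added, tested at up to 10 μM. [35S]GTP-γ-S (0.5 nM final) binding in HEPES pH 7.4, MgCl2, NaCl, EDTA, DTT, 200 μM GDP. Read by WGA SPA beads after 2 h (δ) or 4 h (κ, μ) at room temperature, then 4 °C overnight.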

Question: For `CC1(C)CN(Cc2ccc(Oc3ccc(C(N)=O)cn3)cc2)C1c1ccccc1` (racemic), which Activity is on record?
Answer: inactive

Question: With `CC(C)[C@@H](CN1CC[C@@](C)(c2cccc(O)c2)[C@@H](C)C1)NC(=O)[C@H]1Cc2ccc(O)cc2CN1` as the molecule, how does the Activity read?
Answer: inactive

Question: How did the Activity turn out when `NC(=O)c1ccc(Oc2ccc(CN3CCCC3c3cccnc3)cc2)c(Cl)c1` (racemic) was run?
Answer: inactive

Question: How did the Activity turn out when `Cc1cc(C)cc([C@@H]2CCCN2Cc2ccc(Oc3ccc(C(N)=O)cc3F)cc2)c1` [ATICAPRANT] was run?
Answer: inactive

Question: For `NC(=O)c1ccc(Oc2ccc(CN3CCC[C@@H]3c3cccnc3)cc2)c(Cl)c1`, which Activity is on record?
Answer: inactive

Question: Which Activity does the source give for `Oc1ccc2c3c1O[C@H]1c4[nH]c5c(c4C[C@@]4(O)[C@@H](C2)N(CC2CC2)CC[C@]314)C[C@@]1(O)[C@H]2Cc3ccc(O)c4c3[C@@]1(CCN2CC1CC1)[C@H]5O4` here?
Answer: inactive

Target: T3, Delta-type opioid receptor (Homo sapiens, UniProt P41143)
Assay: Agonist activity at human opioid delta receptor expressed in HEK293 cells assessed as stimulation of [35S]-GTPgammaS binding at 10 uM
Format: functional, cell-based
In short: as §3

T3 sequence (P41143 whole entry): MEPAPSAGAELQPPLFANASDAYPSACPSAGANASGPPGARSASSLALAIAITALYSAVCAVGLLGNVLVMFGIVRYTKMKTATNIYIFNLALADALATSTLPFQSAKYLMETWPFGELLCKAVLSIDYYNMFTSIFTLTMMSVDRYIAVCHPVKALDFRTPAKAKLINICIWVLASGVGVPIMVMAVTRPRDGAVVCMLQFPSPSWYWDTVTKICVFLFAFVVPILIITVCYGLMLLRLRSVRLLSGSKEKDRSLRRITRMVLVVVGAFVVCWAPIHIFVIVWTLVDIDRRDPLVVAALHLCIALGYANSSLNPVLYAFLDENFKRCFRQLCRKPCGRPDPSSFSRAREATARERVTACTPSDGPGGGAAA

Question: For `CC1(C)CN(Cc2ccc(Oc3ccc(C(N)=O)cn3)cc2)C1c1ccccc1` (racemic), which Activity is on record?
Answer: inactive

Question: `CC(C)[C@@H](CN1CC[C@@](C)(c2cccc(O)c2)[C@@H](C)C1)NC(=O)[C@H]1Cc2ccc(O)cc2CN1` was tested. Which Activity did it give?
Answer: inactive

Question: With `NC(=O)c1ccc(Oc2ccc(CN3CCCC3c3cccnc3)cc2)c(Cl)c1` (racemic) as the molecule, how does the Activity read?
Answer: inactive

Question: With `Cc1cc(C)cc([C@@H]2CCCN2Cc2ccc(Oc3ccc(C(N)=O)cc3F)cc2)c1` [ATICAPRANT] as the molecule, how does the Activity read?
Answer: inactive

Question: With `NC(=O)c1ccc(Oc2ccc(CN3CCC[C@@H]3c3cccnc3)cc2)c(Cl)c1` as the molecule, how does the Activity read?
Answer: inactive

Question: For `Oc1ccc2c3c1O[C@H]1c4[nH]c5c(c4C[C@@]4(O)[C@@H](C2)N(CC2CC2)CC[C@]314)C[C@@]1(O)[C@H]2Cc3ccc(O)c4c3[C@@]1(CCN2CC1CC1)[C@H]5O4`, which Activity is on record?
Answer: inactive

Target: T3, Delta-type opioid receptor
Assay: Antagonist activity at human opioid delta receptor expressed in HEK293 cells assessed as inhibition of DPDPE-induced [35S]GTP-gamma-S binding after 4 hrs by scintillation counting
Format: functional, cell-based

Question: `Cc1cc(C)cc([C@@H]2CCCN2Cc2ccc(Oc3ccc(C(N)=O)cc3F)cc2)c1` [ATICAPRANT] was tested. Which Kb did it give?
Answer: 110 nM

Target: T3, Delta-type opioid receptor
Assay: Displacement of [3H]diprenorphine from human opioid delta receptor expressed in HEK293 cells after 120 mins by scintillation counting
Format: cell-based
In short: as §2

Question: For `CC1(C)CN(Cc2ccc(Oc3ccc(C(N)=O)cn3)cc2)C1c1ccccc1` (racemic), which Ki is on record?
Answer: > 500 nM

Question: `NC(=O)c1ccc(Oc2ccc(CN3CCCC3c3cccnc3)cc2)c(Cl)c1` (racemic) was tested. Which Ki did it give?
Answer: 251 nM

Question: For `NC(=O)c1ccc(Oc2ccc(CN3CCC[C@@H]3c3cccnc3)cc2)c(Cl)c1`, which Ki is on record?
Answer: > 500 nM

Target: T2, Kappa-type opioid receptor
Assay: Agonist activity at human opioid kappa receptor expressed in CHO cells assessed as stimulation of [35S]-GTPgammaS binding at 10 uM
Format: functional, cell-based
In short: as §3

Question: Which Activity does the source give for `CC1(C)CN(Cc2ccc(Oc3ccc(C(N)=O)cn3)cc2)C1c1ccccc1` (racemic) here?
Answer: inactive

Question: For `CC(C)[C@@H](CN1CC[C@@](C)(c2cccc(O)c2)[C@@H](C)C1)NC(=O)[C@H]1Cc2ccc(O)cc2CN1`, which Activity is on record?
Answer: inactive

Question: For `NC(=O)c1ccc(Oc2ccc(CN3CCCC3c3cccnc3)cc2)c(Cl)c1` (racemic), which Activity is on record?
Answer: inactive

Question: How did the Activity turn out when `Cc1cc(C)cc([C@@H]2CCCN2Cc2ccc(Oc3ccc(C(N)=O)cc3F)cc2)c1` [ATICAPRANT] was run?
Answer: inactive

Question: Which Activity does the source give for `NC(=O)c1ccc(Oc2ccc(CN3CCC[C@@H]3c3cccnc3)cc2)c(Cl)c1` here?
Answer: inactive

Question: How did the Activity turn out when `Oc1ccc2c3c1O[C@H]1c4[nH]c5c(c4C[C@@]4(O)[C@@H](C2)N(CC2CC2)CC[C@]314)C[C@@]1(O)[C@H]2Cc3ccc(O)c4c3[C@@]1(CCN2CC1CC1)[C@H]5O4` was run?
Answer: inactive
